Experimental data: PMC3925341 (Journal of medicinal chemistry, 2013)
“Also recorded” adds a separate entry of the source.

How the values were obtained:
[1] = tested on: (CUG)12·MBNL1; experiment: SPR-based inhibition of the MBNL1·; assay type: biochemical; details: relative to monomeric ligand 2
Outline: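 Biotinylated (CUG)12 was immobilized on a streptavidin SPR chip, with Tween-20 and excess competitor tRNA, in 1X PBS. The chip was preincubated with test compound to steady-state RU over 150 s. MBNL1 (0.65 μM) was then injected with compound held at the same concentration. Maximum RU at 150 s was converted to % (CUG)12 bound, normalized to no compound, and fitted dose-response for apparent IC50. Normalized IC50 = IC50 divided by the number of binding modules. Bivalent effect = normalized IC50 of monomer reference divided by that of dimer. Three experiments.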

[2] = target: TAMRA-(CUG)6; experiment: Steady state fluorescence titration of 5'-TAMRA-; assay type: binding; details: for KD: TAMRA-(CUG)6, 1X PBS; for fold decrease in KD compared to 2 (fold greater affinity to (CUG)6): relative to monomeric ligand 2
Outline: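 TAMRA-(CUG)6 was titrated with increasing test compound in 1X PBS, with excitation at 560 nm and emission at 590 nm. Normalized fluorescence intensities were fitted to a binding equation with Fmax and F0 to give KD. Mean ± s.d. of three independent experiments.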

[3] = tested on: DM1 cell model (HeLa cells); details: cited from earlier work
[4] = tested on: CUG repeat; details: cited from earlier work
[5] = tested on: CUG^exp foci in DM1 cell model (HeLa cells transfected with DMPK-CTG960); experiment: FISH study of; assay type: cell-based; details: 36 h
[6] = tested on: (CUG)12; experiment: Optical melting; assay type: binding; details: 11 versus 7, same number of linker atoms
[7] = tested on: HeLa cells; experiment: Sulforhodamine B cytotoxicity assay; assay type: cell-based; details: concentrations up to 75 μM, 24 h
[8] = Solubility in buffer / water
[9] = tested on: MBNL1 foci in live DM1 cell model (HeLa cells, DMPK-CTG960 and GFP-MBNL1); experiment: Time-lapse confocal microscopy of MBNL1 foci in live DM1 model cells; assay type: cell-based; details: 50 μM, over 10 h
Outline: (§1)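 Live-cell time-lapse confocal imaging of HeLa cells co-transfected with a DMPK-CTG960 minigene plasmid and a GFP-MBNL1 plasmid. Test compound at 50 μM final. Images were taken just before addition and at 3, 6 and 10 h. Cells were relocated on a gridded dish by DIC. Compound uptake was followed by its acridine fluorescence, and foci by GFP-MBNL1. Untreated cells served as control. Z-stacks of 1 μm slices were taken at 10 h.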

[10] = tested on: DM1 cell model (HeLa cells); experiment: Cellular and nuclear penetration by acridine fluorescence; assay type: cell-based; details: monitored by inherent acridine fluorescence
Outline: as §1

[11] = 20, 35 and 50 μM (any concentration)

Nc1nc(N)nc(NCCCCNc2c3ccccc3nc3ccc(C(=O)NCCCOCCOCCOCCCNC(=O)c4ccc5nc6ccccc6c(NCCCCNc6nc(N)nc(N)n6)c5c4)cc23)n1 [Ligand 12]
bivalent effect (ratio of normalized IC50 of 2 to that of the dimeric ligand) [1]: 5
KD [2]: close to the monomeric ligand 2

Nc1nc(N)nc(NCCCCNc2c3ccccc3nc3c(C(=O)NCCOCCOCCOCCOCCOCCNC(=O)c4cccc5c(NCCCCNc6nc(N)nc(N)n6)c6ccccc6nc45)cccc23)n1 [Ligand 8]
bivalent effect (ratio of normalized IC50 of 2 to that of the dimeric ligand) [1]: 4

COc1ccc2nc3cc(Cl)ccc3c(NCCCCNc3nc(N)nc(N)n3)c2c1 [Ligand 1]
cell permeability [3]: poor cell permeability
selectivity for CUG repeat relative to a random duplex [4]: over 50 fold

Nc1nc(N)nc(NCCCCNc2c3ccccc3nc3ccc(C(=O)NCCOCCOCCOCCOCCOCCNC(=O)c4ccc5nc6ccccc6c(NCCCCNc6nc(N)nc(N)n6)c5c4)cc23)n1 [Ligand 13]
bivalent effect (ratio of normalized IC50 of 2 to that of the dimeric ligand) [1]: 3

Nc1nc(N)nc(NCCCCNc2c3ccccc3nc3c(C(=O)NCCNCCNCCNC(=O)c4cccc5c(NCCCCNc6nc(N)nc(N)n6)c6ccccc6nc45)cccc23)n1 [Ligand 11]
bivalent effect (ratio of normalized IC50 of 2 to that of the dimeric ligand) [1]: 29
fold decrease in KD compared to 2 (fold greater affinity to (CUG)6) [2]: 14 fold
(CUG)960 foci dispersion [5, 11]: no significant foci dispersion
fold higher ΔTm value than 7 [6]: > 3 fold

Nc1nc(N)nc(NCCCCNc2c3ccccc3nc3c(C(=O)NCCNCCNCCNCCNC(=O)c4cccc5c(NCCCCNc6nc(N)nc(N)n6)c6ccccc6nc45)cccc23)n1 [Ligand 10]
bivalent effect (ratio of normalized IC50 of 2 to that of the dimeric ligand) [1]: 24
fold decrease in KD compared to 2 (fold greater affinity to (CUG)6) [2]: 17 fold

CNC(=O)c1ccc2nc3ccccc3c(NCCCCNc3nc(N)nc(N)n3)c2c1 [Ligand 2]
(CUG)960 foci dispersion [5, 11]: no significant foci dispersion
cytotoxicity [7]: less than 20%

Nc1nc(N)nc(NCCCCNc2c3ccccc3nc3ccc(C(=O)NCCOCCOCCNC(=O)c4ccc5nc6ccccc6c(NCCCCNc6nc(N)nc(N)n6)c5c4)cc23)n1 [Ligand 7]
bivalent effect (ratio of normalized IC50 of 2 to that of the dimeric ligand) [1]: 8
KD [2]: close to the monomeric ligand 2

NCCCNCCCCNCCCN [spermine, Spermine, reference compound]
(CUG)960 foci dispersion [5, 11]: no significant foci dispersion

Nc1nc(N)nc(NCCCCNc2c3ccccc3nc3c(C(=O)NCCCNCCCNCCCNC(=O)c4cccc5c(NCCCCNc6nc(N)nc(N)n6)c6ccccc6nc45)cccc23)n1 [Ligand 9]
bivalent effect (ratio of normalized IC50 of 2 to that of the dimeric ligand) [1]: 133
fold greater inhibition potency than 2 in inhibiting formation of the (CUG)12·MBNL1 complex [1]: 266 fold
Aqueous solubility [8]: aqueous-soluble
fold tighter binder than 10 ([2]; 9 versus 10): 10 fold
fold decrease in KD compared to 2 (fold greater affinity to (CUG)6) [2]: 206 fold
MBNL1 foci dispersion in live cells [9]: almost complete dispersion; also recorded: gradually dispersing over time; also recorded: almost all the foci are dispersed; also recorded: gradual MBNL1 foci dispersion
(CUG)960 foci dispersion ([5]; 20 μM, p-value < 0.009): partial foci dispersion
(CUG)960 foci dispersion ([5]; 35 μM, p-value < 0.009): partial foci dispersion
(CUG)960 foci dispersion ([5]; 50 μM): full foci dispersion
cellular and nuclear penetration [10]: both cell- and nucleus-permeable; also recorded: penetrate the cellular and nuclear membrane
cytotoxicity [7]: less than 20%

Nc1nc(N)nc(NCCCCNc2c3ccccc3nc3ccc(C(=O)NCCCNCCCCCCCCNCCCNC(=O)c4ccc5nc6ccccc6c(NCCCCNc6nc(N)nc(N)n6)c5c4)cc23)n1 [Ligand 5]
Solubility in the buffer used for optical melting (Solution) ([8]; N.S. = not sufficiently soluble): not fully soluble
(CUG)960 foci dispersion [5, 11]: no significant foci dispersion
cellular and nuclear penetration [10]: cell-permeable and nucleus-permeable
